One series deals with Integrin alpha-V/beta-3 (Homo sapiens, UniProt P05106+P06756). As to the kind of experiment: Inhibitory activity against alpha v beta-3 receptor using scintillation proximity assay (SPAV3). It is filed as protein-complex assay. A general note: Scintillation proximity formats need no separation of bound from free tracer.
The nature of series [1]: Clearance value in dog at 0.2 mg/kg dose in intravenous and 1 mg/kg of peroral. The note with it: in vivo. It is filed as ADME, organism-based, Canis lupus familiaris. A digest of the protocol: (§1)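 Dogs given compound in water at 0.2 mpk iv and 1 mpk po; oral bioavailability, plasma clearance and plasma half-life derived from plasma levels.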
For series [2], the system named is Rattus norvegicus. The series can be described thus: Effect on distal femoral metaphysis (DFM)-bone mineral density (BMD) in ovariectomized female rats; OVX + 5f dosed orally 1 mg/kg. The format is functional. The note with it: route oral. A digest of the protocol:
(§2)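 Female rats ovariectomized, then dosed orally q.d. at 1, 3 or 10 mg/kg starting within 24 h, for 28 days. Comparators were sham-operated rats, OVX rats on vehicle, and OVX rats on alendronate 0.003 mg/kg/d s.c. BMD (mg/cm2) measured at the distal femoral metaphysis, given as mean ± SEM. Groups compared by Kruskal–Wallis ANOVA with Student–Newman–Keuls post-hoc test.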

For series [3], the system named is Rattus norvegicus. As to the kind of experiment: Effect on distal femoral metaphysis (DFM)-bone mineral density (BMD) in ovariectomized female rats; OVX + 5f dosed orally 3 mg/kg. It is filed as functional. To be noted: route oral. The gist of the method: as §2
In series [4] the test system is Rattus norvegicus. As to the kind of experiment: Effect on distal femoral metaphysis (DFM)-bone mineral density (BMD) in ovariectomized female rats; OVX + 5f dosed orally 10 mg/kg. To be noted: route oral. The format is functional. A digest of the protocol:
as §2

Series [5] in a line: h-Protein binding value of the compound. It is filed as ADME. Further details: concentration or dose not given beside the values. The note with it: human. A digest of the protocol: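 Binding in human plasma determined by high-throughput ultrafiltration of diluted plasma in pH 7.4 buffer.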
The nature of series [6]: Half life in dog at 0.2 mg/kg dose in intravenous and 1 mg/kg of peroral. The note with it: in vivo. It is filed as ADME, organism-based, Canis lupus familiaris. A digest of the protocol:
as §1

Series [7] is described as follows: Half life in rat at 0.5 mg/kg dose in intravenous and 1 mg/kg of peroral. The format is ADME, organism-based. To be noted: in vivo.
Series [8] can be described thus: Half life in monkey at 0.2 mg/kg dose in intravenous and 1 mg/kg of peroral. It is filed as ADME, organism-based. To be noted: cercopithecidae, in vivo.
Series [9] is described as follows: Clearance value in rat at 0.5 mg/kg dose in intravenous and 1 mg/kg of peroral. To be noted: in vivo. It is filed as ADME, organism-based.
Series [10] in a line: Clearance value in monkey at 0.2 mg/kg dose in intravenous and 1 mg/kg of peroral. It is filed as ADME, organism-based. To be noted: cercopithecidae, in vivo.
Series [11] is described as follows: Bioavailability in dog (dose 0.2 mg/kg i.v. and 1 mg/kg p.o.). To be noted: in vivo, po. It is filed as ADME, organism-based, Canis lupus familiaris. The gist of the method: as §1
Series [12] is described as follows: Bioavailability in rat (dose 0.5 mg/kg i.v. 1 mg/kg of p.o.). The format is ADME, organism-based. The note with it: in vivo, po.
A short description of series [13]: Bioavailability in monkey (dose 0.2 mg/kg i.v. and 1 mg/kg p.o.). It is filed as ADME, organism-based. The note with it: cercopithecidae, in vivo, po.
Series [14] in a line: Partition coefficient (logP). It is filed as physicochemical. To be noted: octanol/water. A digest of the protocol:
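log P measured as partition between octanol and pH 7.4 buffer.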

Series [15] deals with Rattus norvegicus. As to the kind of experiment: Effect on distal femoral metaphysis (DFM)-bone mineral density (BMD) in ovariectomized female rats; OVX + 5e dosed orally 20 mg/kg/d. The note with it: route oral.
Series [16] relates to Rattus norvegicus. The series can be described thus: Effect on distal femoral metaphysis (DFM)-bone mineral density (BMD) in ovariectomized female rats; OVX + 5e dosed orally 30 mg/kg/d. To be noted: route oral.

Some results are limits rather than exact numbers.

For orientation: IC50 means the concentration that inhibits the measured activity by half. Broadly, the half-life is the time needed for the level to fall by half in the phase considered. The bioavailability is the share of a dose that reaches the circulation, judged against a reference dose that is usually intravenous. Broadly, the logP is the decadic logarithm of the partition coefficient of the neutral form, usually between octanol and water.

Integrin alpha-V/beta-3, sequence (P05106 27-788 limits assumed): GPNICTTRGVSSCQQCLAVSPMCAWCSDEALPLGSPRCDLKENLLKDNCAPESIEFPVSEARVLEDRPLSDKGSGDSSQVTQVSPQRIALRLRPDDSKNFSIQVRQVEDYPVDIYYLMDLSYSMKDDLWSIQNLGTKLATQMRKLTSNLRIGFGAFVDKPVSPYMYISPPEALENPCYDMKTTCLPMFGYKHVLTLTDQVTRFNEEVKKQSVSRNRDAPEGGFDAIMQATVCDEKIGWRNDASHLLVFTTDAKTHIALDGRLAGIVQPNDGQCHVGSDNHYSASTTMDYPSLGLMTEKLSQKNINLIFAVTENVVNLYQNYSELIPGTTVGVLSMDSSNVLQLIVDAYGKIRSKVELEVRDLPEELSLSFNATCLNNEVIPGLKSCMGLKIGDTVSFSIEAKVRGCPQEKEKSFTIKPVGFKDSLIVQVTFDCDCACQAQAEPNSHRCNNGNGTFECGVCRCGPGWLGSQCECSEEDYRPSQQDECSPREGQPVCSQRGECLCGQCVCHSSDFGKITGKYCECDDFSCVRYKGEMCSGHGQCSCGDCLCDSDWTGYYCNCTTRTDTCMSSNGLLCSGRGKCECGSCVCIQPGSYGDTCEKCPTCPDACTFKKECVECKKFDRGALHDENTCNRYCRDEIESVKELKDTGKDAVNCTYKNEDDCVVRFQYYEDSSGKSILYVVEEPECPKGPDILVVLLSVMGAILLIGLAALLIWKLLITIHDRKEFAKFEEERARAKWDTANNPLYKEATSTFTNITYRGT
Integrin alpha-V/beta-3, sequence (P06756 31-889 limits assumed): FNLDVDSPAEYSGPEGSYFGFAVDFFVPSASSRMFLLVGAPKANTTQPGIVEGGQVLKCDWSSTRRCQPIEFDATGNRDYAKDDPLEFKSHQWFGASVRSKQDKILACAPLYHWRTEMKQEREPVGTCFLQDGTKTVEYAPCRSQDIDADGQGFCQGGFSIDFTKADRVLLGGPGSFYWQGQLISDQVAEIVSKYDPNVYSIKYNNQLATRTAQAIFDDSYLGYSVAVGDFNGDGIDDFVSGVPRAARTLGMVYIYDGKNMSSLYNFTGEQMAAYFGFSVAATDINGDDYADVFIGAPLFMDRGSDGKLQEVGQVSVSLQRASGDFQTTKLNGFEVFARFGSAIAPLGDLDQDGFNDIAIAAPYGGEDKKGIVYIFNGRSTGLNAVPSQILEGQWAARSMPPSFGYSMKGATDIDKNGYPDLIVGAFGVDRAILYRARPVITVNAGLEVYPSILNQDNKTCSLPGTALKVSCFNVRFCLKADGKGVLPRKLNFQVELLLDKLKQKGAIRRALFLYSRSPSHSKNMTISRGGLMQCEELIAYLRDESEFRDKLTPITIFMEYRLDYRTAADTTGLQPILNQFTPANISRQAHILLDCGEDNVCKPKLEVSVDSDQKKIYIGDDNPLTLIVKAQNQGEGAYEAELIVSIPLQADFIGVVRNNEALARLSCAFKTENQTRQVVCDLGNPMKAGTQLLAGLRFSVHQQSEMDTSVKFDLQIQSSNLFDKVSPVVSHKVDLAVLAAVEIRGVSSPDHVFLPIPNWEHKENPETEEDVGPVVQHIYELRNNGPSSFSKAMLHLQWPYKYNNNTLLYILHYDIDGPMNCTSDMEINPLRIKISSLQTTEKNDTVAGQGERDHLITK
Integrin alpha-V/beta-3, sequence (P06756 891-1048 limits assumed): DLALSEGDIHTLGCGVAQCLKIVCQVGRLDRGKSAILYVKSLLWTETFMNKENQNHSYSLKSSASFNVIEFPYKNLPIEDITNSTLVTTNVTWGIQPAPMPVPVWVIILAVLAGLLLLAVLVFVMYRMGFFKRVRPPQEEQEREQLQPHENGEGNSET

On Integrin alpha-V/beta-3, `O=C(O)C[C@H](NC(=O)CCCCc1ccc2c(n1)NCCC2)c1cccc(F)c1` showed an IC50 of 27.7 nM.

For the compound `Cc1ncc([C@@H](CCCCCCc2ccc3c(n2)NCCC3)CC(=O)O)cn1`, the clearance was 2.5 mL/min/kg in series [1], 3.6 mL/min/kg in [9] and 4.5 mL/min/kg in series [10]. The IC50 against Integrin alpha-V/beta-3 was 0.08 nM. For the same compound, the DFM turned out to be 158.3 mg/cm2 in the series with Rattus norvegicus [2], 173 mg/cm2 in the series with Rattus norvegicus [3] and 176 mg/cm2 in the series with Rattus norvegicus [4]. The compound also showed an Activity in series [5] of 96%. Also, the half-life was 570 min in series [6], 306 min in series [7] and 1020 min in series [8]. Moreover, the bioavailability stood at 83% in series [11], 100% in series [12] and 75% in series [13]. Further, the logP in [14] (read-out: logP) is 0.43.

The compound `O=C(O)C[C@H](CCCCCCc1ccc2c(n1)NCCC2)c1cnc2ccccc2c1` returned a clearance in series [1] of 3 mL/min/kg. Also, the IC50 on Integrin alpha-V/beta-3 amounted to 0.2 nM. The compound also registered an Activity in series [5] of over 99.9%. Besides, in [6], the half-life was 300 min. In series [11], this compound displayed a bioavailability of 65%. Besides, the logP in series [14] (read-out: logP) worked out at 2.39.

For `COc1ncc([C@@H](CCCCCCc2ccc3c(n2)NCCC3)CC(=O)O)cn1`, the clearance in [1] turned out to be 4.3 mL/min/kg. The compound also registered an IC50 against Integrin alpha-V/beta-3 of 0.11 nM. In series [5], the Activity is reported as 97%. In addition, the half-life in series [6] is 408 min. The same compound returned a bioavailability in series [11] of 100%. Moreover, the logP in [14] (read-out: logP) turned out to be 0.65.

As for `O=C(O)CC(NC(=O)CCCCc1ccc2c(n1)NCCC2)c1cncnc1` (stereo not drawn), in [1], the clearance amounted to 26 mL/min/kg. This compound also came in with an Activity in [5] of 44%. In series [11], this compound displayed a bioavailability of 10%. The logP in series [14] (read-out: logP) was -1.2.

Compound `O=C(O)CC(CCCCCCc1ccc2c(n1)NCCC2)c1cccc(F)c1` (stereo not drawn) came in with an IC50 against Integrin alpha-V/beta-3 of 0.93 nM.

Compound `COc1ccc([C@@H](CCCCCCc2ccc3c(n2)NCCC3)CC(=O)O)cn1` had a clearance in series [1] of 5.1 mL/min/kg. Moreover, at Integrin alpha-V/beta-3, 0.65 nM corresponded to half-maximal inhibition (IC50). In series [5], this compound returned an Activity of 99.5%. In addition, in series [6], the half-life is 570 min. Moreover, in [11], the bioavailability amounted to 49%. In series [14], this compound registered a logP of 1.67.

`CC(C)c1ncc([C@@H](CCCCCCc2ccc3c(n2)NCCC3)CC(=O)O)cn1`: the IC50 against Integrin alpha-V/beta-3 stood at 0.52 nM. The compound further returned an Activity in series [5] of 99%. The logP in [14] (read-out: logP) was 1.32.

On to `O=C(O)C[C@H](CCCCCCc1ccc2c(n1)NCCC2)c1ccc2c(c1)OCC2`, for which the clearance in series [1] is 7.9 mL/min/kg. This compound also returned an IC50 at Integrin alpha-V/beta-3 of 0.21 nM. Also, the Activity in series [5] came out at 99.9%. This compound had a half-life in series [6] of 348 min. This compound also gave a bioavailability in series [11] of over 99%. In addition, the logP in [14] (read-out: logP) was determined as 2.39.

Turning to `O=C(O)C[C@H](CCCCCCc1ccc2c(n1)NCCC2)c1cncnc1`, the clearance turned out to be 3.9 mL/min/kg in series [1], 30 mL/min/kg in series [9] and 19 mL/min/kg in [10]. Also, the IC50 against Integrin alpha-V/beta-3 worked out at 0.07 nM. In [5], this compound yielded an Activity of 94%. Moreover, the half-life in series [6] was 384 min; in series [7], 270 min; in [8] it was 138 min. Further, the bioavailability in series [11] worked out at 66%; in series [12], 45%; in series [13] it was 46%. Further, the logP in [14] (read-out: logP) was found to be 0.1. In addition, the values for the DFM in the series on Rattus norvegicus [15] and in the series with Rattus norvegicus [16] were 150.8 mg/cm2 and 153.2 mg/cm2, respectively.

With `O=C(O)CC(/C=C/CCCCc1ccc2c(n1)NCCC2)c1cccc(F)c1` (stereo not drawn), half-maximal inhibition against Integrin alpha-V/beta-3 (IC50) required 7.2 nM.

The values are drawn from ChEMBL document CHEMBL1138759, “Nonpeptide alphavbeta3 antagonists. Part 11: discovery and preclinical evaluation of potent alphavbeta3 antagonists for the prevention and treatment of osteoporosis” (J Med Chem, 2004).
